Data on one molecule can be found in ChEMBL document CHEMBL3525925, “In vitro studies on the oxidative metabolism of 20(s)-ginsenoside Rh2 in human, monkey, dog, rat, and mouse liver microsomes, and human liver s9” (Drug Metab Dispos, 2012).

Series [1] is described as follows: Drug excretion in rat urine at 50 mg/kg, po. The following applies: in vivo. The class given is ADME, organism-based. Also noted: dose 50 mg/kg, route oral.
The nature of series [2]: Drug excretion in rat feces at 50 mg/kg, po. The class given is ADME, organism-based. Also noted: dose 50 mg/kg, route oral. The settings on record: faeces, read-out: Drug excretion.
The subject of series [3] is Liver microsome. The experiment in a line: Drug metabolism in human liver microsomes assessed as oxidative metabolism at 10 uM in presence of 2 uM quinidine CYP2D6 inhibitor. The class given is ADME. The method, boiled down: (§1)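 Pooled human liver microsomes (1 mg/ml, mixed-gender, 50 donors), 10 µM Rh2, 2 mM NADPH and selective inhibitor in 100 mM potassium phosphate pH 7.4; 37°C, 60 min; ice-cold acetonitrile stop; uninhibited controls; duplicates; formation of M1-2, M1-3 and M1-4+M1-5 quantified by LC/ion-trap MSn.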

In the next series the target is T1, Cytochrome P450 2B6 (Homo sapiens, UniProt P20813).
T1 sequence (P20813 whole entry): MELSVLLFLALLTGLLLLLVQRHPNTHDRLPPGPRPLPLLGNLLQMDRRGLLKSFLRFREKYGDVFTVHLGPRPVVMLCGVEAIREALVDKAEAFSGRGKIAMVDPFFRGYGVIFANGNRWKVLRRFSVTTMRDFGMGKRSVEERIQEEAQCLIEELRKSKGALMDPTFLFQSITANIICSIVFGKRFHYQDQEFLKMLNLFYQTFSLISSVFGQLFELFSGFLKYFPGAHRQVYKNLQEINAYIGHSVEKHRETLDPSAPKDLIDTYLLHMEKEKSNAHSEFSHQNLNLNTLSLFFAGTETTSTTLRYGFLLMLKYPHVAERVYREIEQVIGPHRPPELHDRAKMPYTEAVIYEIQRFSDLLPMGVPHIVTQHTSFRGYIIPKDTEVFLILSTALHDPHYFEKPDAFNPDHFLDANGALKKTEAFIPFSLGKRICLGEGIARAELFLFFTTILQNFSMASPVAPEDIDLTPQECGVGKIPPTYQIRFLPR
The experiment in a line: Drug metabolism in human recombinant CYP2B6 mediated oxidative metabolism at 10 uM. The class given is ADME. The following applies: recombinant enzyme. A digest of the protocol:
(§2)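 Recombinant human P450 at 50 nM incubated with 10 µM Rh2 and 2 mM NADPH in 100 mM potassium phosphate pH 7.4, 37°C, 60 min; ice-cold acetonitrile stop; duplicates; metabolites detected by LC/ion-trap MSn.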

Another series concerns the target T2, Cytochrome P450 1B1 (Homo sapiens, UniProt Q16678).
T2 sequence (Q16678 whole entry): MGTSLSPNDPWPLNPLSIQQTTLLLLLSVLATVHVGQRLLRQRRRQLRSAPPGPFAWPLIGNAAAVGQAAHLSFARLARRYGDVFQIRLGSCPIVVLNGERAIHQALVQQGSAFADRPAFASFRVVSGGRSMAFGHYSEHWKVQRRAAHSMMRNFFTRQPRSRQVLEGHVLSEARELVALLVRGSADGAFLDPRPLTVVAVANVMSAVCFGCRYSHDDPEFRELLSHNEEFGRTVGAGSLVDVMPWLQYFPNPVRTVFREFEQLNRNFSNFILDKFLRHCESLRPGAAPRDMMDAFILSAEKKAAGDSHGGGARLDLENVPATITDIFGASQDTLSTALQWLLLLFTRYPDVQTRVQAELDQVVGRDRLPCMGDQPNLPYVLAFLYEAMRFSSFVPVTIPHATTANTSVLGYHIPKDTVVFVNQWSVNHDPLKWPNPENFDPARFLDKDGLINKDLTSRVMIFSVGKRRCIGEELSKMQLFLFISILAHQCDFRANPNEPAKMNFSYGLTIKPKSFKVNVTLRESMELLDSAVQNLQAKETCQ
The series is described as follows: Drug metabolism in human recombinant CYP1B1 mediated oxidative metabolism at 10 uM. The class given is ADME. The settings on record: recombinant enzyme. The method, boiled down: as §2

Series [4] has as its system Liver microsome. The series is described as follows: Drug metabolism in human liver microsomes assessed as oxidative metabolism at 10 uM in presence of 10 uM ketoconazole CYP3A inhibitor. The class given is ADME. A digest of the protocol:
as §1
(In general: Liver microsomes are vesicles of endoplasmic reticulum, rich in cytochrome P450 enzymes.)

A short description of series [5]: Oral bioavailability in beagle dog at 8 mg/kg. The following applies: in vivo. The class given is ADME, organism-based, Canis lupus familiaris.
A further series addresses T3, Cytochrome P450 2A6 (Homo sapiens, UniProt P11509).
T3 sequence (P11509 whole entry): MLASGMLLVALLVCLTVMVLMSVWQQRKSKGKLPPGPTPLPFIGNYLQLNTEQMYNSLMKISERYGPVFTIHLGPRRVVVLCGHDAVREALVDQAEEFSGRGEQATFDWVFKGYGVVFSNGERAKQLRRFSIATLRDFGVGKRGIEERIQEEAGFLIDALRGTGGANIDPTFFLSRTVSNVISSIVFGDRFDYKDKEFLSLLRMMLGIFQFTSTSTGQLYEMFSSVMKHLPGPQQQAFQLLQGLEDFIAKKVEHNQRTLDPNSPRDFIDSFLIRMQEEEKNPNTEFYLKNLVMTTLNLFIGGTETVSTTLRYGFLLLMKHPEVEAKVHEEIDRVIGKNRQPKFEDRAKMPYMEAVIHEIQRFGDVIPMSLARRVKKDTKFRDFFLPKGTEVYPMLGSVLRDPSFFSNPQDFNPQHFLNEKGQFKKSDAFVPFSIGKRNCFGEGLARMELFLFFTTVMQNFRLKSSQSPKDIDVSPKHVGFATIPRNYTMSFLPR
The experiment in a line: Drug metabolism in human recombinant CYP2A6 mediated oxidative metabolism at 10 uM. The class given is ADME. The settings on record: recombinant enzyme. The method, boiled down:
as §2

Series [6] is described as follows: Drug metabolism in cynomolgus monkey liver microsomes assessed as (2S)-2-amino-5-((2R)-1-(carboxymethylamino)-3-((6S)-2,6-dihydroxy-6-((3S,5R,8R,9R,10R,12R,13R,14R,17S)-12-hydroxy-4,4,8,10,14-pentamethyl-3-((2R,3R,4S,5S,6R)-3,4,5-trihydroxy-6-(hydroxymethyl)tetrahydro-2H-pyran-2-yloxy)hexadecahydro-1H-cyclopenta[a]phenanthren-17-yl)-2-methylheptan-3-ylthio)-1-oxopropan-2-ylamino)-5-oxopentanoic acid formation at 10 uM by LC/MS analysis in presence of 1 uM ketoconazole. The class given is ADME, Macaca fascicularis. A digest of the protocol: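 Cynomolgus monkey liver microsomes (1 mg/ml) with 2 mM GSH, 10 µM Rh2 and 1.0 µM ketoconazole preincubated 10 min before adding 2 mM NADPH; GSH conjugate measured by LC/ion-trap MSn peak area; duplicates.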

For series [7], the system named is Liver microsome. The series is described as follows: Drug metabolism in human liver microsomes assessed as oxidative metabolism at 10 uM in presence of 60 uM chlormethiazole CYP2E1 inhibitor. The class given is ADME. A digest of the protocol:
as §1

Another series addresses Cytochrome P450 2E1 (Homo sapiens, UniProt P05181). The series is described as follows: Drug metabolism in human recombinant CYP2E1 mediated oxidative metabolism at 10 uM. The class given is ADME. The settings on record: recombinant enzyme. A digest of the protocol: as §2

Structures are written as SMILES.

Chain of Cytochrome P450 2E1 (P05181 whole entry): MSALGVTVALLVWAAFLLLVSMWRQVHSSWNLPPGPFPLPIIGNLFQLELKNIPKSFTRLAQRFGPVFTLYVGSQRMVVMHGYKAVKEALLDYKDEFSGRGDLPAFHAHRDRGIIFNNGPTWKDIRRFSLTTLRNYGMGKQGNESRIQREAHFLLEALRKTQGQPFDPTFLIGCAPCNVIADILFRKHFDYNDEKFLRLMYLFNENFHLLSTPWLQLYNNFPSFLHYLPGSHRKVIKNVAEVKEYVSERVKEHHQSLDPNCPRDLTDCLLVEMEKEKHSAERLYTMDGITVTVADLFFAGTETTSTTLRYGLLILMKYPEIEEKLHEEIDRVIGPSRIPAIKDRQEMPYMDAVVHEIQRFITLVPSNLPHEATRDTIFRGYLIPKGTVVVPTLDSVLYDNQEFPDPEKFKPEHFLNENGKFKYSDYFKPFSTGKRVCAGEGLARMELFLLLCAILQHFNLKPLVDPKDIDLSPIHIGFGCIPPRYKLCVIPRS

For `CC(C)=CCC[C@](C)(O)[C@H]1CC[C@]2(C)[C@@H]1[C@H](O)C[C@@H]1[C@@]3(C)CC[C@H](O[C@@H]4O[C@H](CO)[C@@H](O)[C@H](O)[C@H]4O)C(C)(C)[C@@H]3CC[C@]12C` [GINSENOSIDE RH2], the Drug excretion entry in series [1] is on record as “metabolite_not_detected”. In series [2], the dose excreted is less than 10%. Also, the Drug metabolism result in the series with Liver microsome [3] is listed as “metabolite_detected”; at Cytochrome P450 2B6, “metabolite_not_detected”; at Cytochrome P450 1B1 it was “metabolite_not_detected”; in the series with Liver microsome [4], “metabolite_not_detected”; on Cytochrome P450 2A6, “metabolite_not_detected”; in series [6], “metabolite_not_detected”. Further, the Drug metabolism result in the series with Liver microsome [7] is given as “metabolite_detected”; at Cytochrome P450 2E1, “metabolite_not_detected”. Besides, the bioavailability (as a rule, the share of a dose that reaches the circulation, judged against a reference dose that is usually intravenous) in [5] came out at 55%.
